Laboratory results as given in ChEMBL document CHEMBL4477168, “Hydrolyzable Tannins of Tamaricaceous Plants. 7.1 Structures and Cytotoxic Properties of Oligomeric Ellagitannins from Leaves of Tamarix nilotica and Cultured Tissues of Tamarix tetrandra” (J Nat Prod, 2016).

Key:
HSC-2 = test: Cytotoxic activity against human HSC2 cells assessed as reduction in cell viability incubated for 48 hrs by MTT assay; format: functional; conditions: HSC-2, 48 h
How it was run: (§1)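 OSCC lines HSC-2, HSC-3, HSC-4 grown in DMEM + 10% heat-inactivated FBS, 37 °C, humidified 5% CO2. Seeded 5 × 10^3 cells/well; after 48 h medium swapped for compound-containing medium (20 mM DMSO stock; top 100 μM, 2-fold serial dilution, three replicate wells). Further 48 h, viable cells by MTT; CC50 read from dose−response curve; at least three independent experiments averaged.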

HSC-3 = test: Cytotoxic activity against human HSC3 cells assessed as reduction in cell viability incubated for 48 hrs by MTT assay; format: functional; conditions: HSC-3, 48 h; how it was run: as §1
HSC-4 = test: Cytotoxic activity against human HSC4 cells assessed as reduction in cell viability incubated for 48 hrs by MTT assay; format: functional; conditions: HSC-4, 48 h; how it was run: as §1
HL-60 = test: Cytotoxic activity against human HL60 cells assessed as reduction in cell viability incubated for 48 hrs by trypan blue staining based hemocytometry; format: functional; conditions: HL-60, 48 h
How it was run: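 HL-60 cultured in RPMI1640 + 10% heat-inactivated FBS at 37 °C; plated at 3.0 × 10^4 cells/0.1 mL with various compound concentrations (DMSO stock 20 mM). After 48 h, viable cells counted by trypan blue exclusion on a hemocytometer under light microscope; CC50 from dose−response curve, mean of at least three independent experiments.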

[1] = Cytotoxic activity against human HGF cells assessed as reduction in cell viability incubated for 48 hrs by MTT assay; format: cell-based
How it was run: (§2)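 Normal oral cells (gingival fibroblasts, pulp cells, periodontal ligament fibroblasts) from a premolar of a child, used at 8−15 population doublings; DMEM + 10% heat-inactivated FBS, 37 °C, 5% CO2. Seeded 5 × 10^3 cells/well, medium replaced after 48 h with compound (DMSO stock 20 mM; 2-fold dilutions from 100 μM, triplicate wells); 48 h more, MTT viability; CC50 from dose−response curve; mean of ≥3 independent experiments.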

[2] = Cytotoxic activity against human HPC cells assessed as reduction in cell viability incubated for 48 hrs by MTT assay; format: cell-based; how it was run: as §2
[3] = Cytotoxic activity against human HPLF cells assessed as reduction in cell viability incubated for 48 hrs by MTT assay; format: cell-based; how it was run: as §2

## O=C(O[C@@H]1O[C@@H]2COC(=O)c3cc(O)c(O)c(O)c3-c3c(cc(O)c(O)c3O)C(=O)O[C@H]2[C@H](OC(=O)c2cc(O)c(O)c(O)c2)[C@H]1OC(=O)c1cc(O)c(O)c(O)c1Oc1cc(C(=O)O[C@@H]2O[C@@H]3COC(=O)c4cc(O)c(O)c(O)c4-c4c(cc(O)c(O)c4O)C(=O)O[C@H]3[C@H](OC(=O)c3cc(O)c(O)c(O)c3)[C@H]2OC(=O)c2cc(O)c(O)c(O)c2Oc2cc3c(c(O)c2O)Oc2cc(cc(O)c2O)C(=O)O[C@@H]2O[C@@H]4COC(=O)c5cc(O)c(O)c(O)c5-c5c(cc(O)c(O)c5O)C(=O)O[C@H]4[C@H](OC(=O)c4cc(O)c(O)c(O)c4)[C@H]2OC3=O)cc(O)c1O)c1cc(O)c(O)c(O)c1
HSC-2
  CC50: 18.8 µM
HSC-3
  CC50: 25.5 µM
HSC-4
  CC50: 34.3 µM
HL-60
  CC50: 16.4 µM
[1]
  CC50 at 48 h: 87.7 µM
[2]
  CC50 at 48 h: 85 µM
[3]
  CC50 at 48 h: 98.6 µM

## O=C(O[C@H]1[C@@H]2OC(=O)c3cc(O)c(O)c(O)c3-c3c(cc(O)c(O)c3O)C(=O)OC[C@H]2OC(O)[C@@H]1O)c1cc(O)c(O)c(O)c1 (some centres undefined)
HSC-2
  CC50: 5.82 µM
HSC-3
  CC50: 23.3 µM
HSC-4
  CC50: 34.4 µM
HL-60
  CC50: 30.5 µM
[1]
  CC50 at 48 h: > 100 µM
[2]
  CC50 at 48 h: > 100 µM
[3]
  CC50 at 48 h: > 100 µM

## O=C(O[C@@H]1O[C@@H]2COC(=O)c3cc(O)c(O)c(O)c3-c3c(cc(O)c(O)c3O)C(=O)O[C@H]2[C@H](OC(=O)c2cc(O)c(O)c(O)c2)[C@H]1OC(=O)c1cc(O)c(O)c(O)c1)c1cc(O)c(O)c(Oc2c(C(=O)O[C@H]3[C@H](OC(=O)c4cc(O)c(O)c(Oc5c(C(=O)O[C@H]6C(O)O[C@@H]7COC(=O)c8cc(O)c(O)c(O)c8-c8c(cc(O)c(O)c8O)C(=O)O[C@H]7[C@@H]6OC(=O)c6cc(O)c(O)c(O)c6)cc(O)c(O)c5O)c4)O[C@@H]4COC(=O)c5cc(O)c(O)c(O)c5-c5c(cc(O)c(O)c5O)C(=O)O[C@H]4[C@@H]3OC(=O)c3cc(O)c(O)c(O)c3)cc(O)c(O)c2O)c1 (some centres undefined)
HSC-2
  CC50: 23.2 µM
HSC-3
  CC50: 21.2 µM
HSC-4
  CC50: 33.9 µM
HL-60
  CC50: 6.48 µM
[1]
  CC50 at 48 h: 88 µM
[2]
  CC50 at 48 h: 86 µM
[3]
  CC50 at 48 h: 88.3 µM

## O=C(O[C@@H]1O[C@@H]2COC(=O)c3cc(O)c(O)c(O)c3-c3c(cc(O)c(O)c3O)C(=O)O[C@H]2[C@H](OC(=O)c2cc(O)c(O)c(O)c2)[C@H]1OC(=O)c1cc(O)c(O)c(O)c1)c1cc(O)c(O)c(Oc2c(C(=O)O[C@@H]3[C@@H](OC(=O)c4cc(O)c(O)c(O)c4)[C@@H]4OC(=O)c5cc(O)c(O)c(O)c5-c5c(cc(O)c(O)c5O)C(=O)OC[C@H]4O[C@H]3O)cc(O)c(O)c2O)c1
HSC-2
  CC50: 17.7 µM
HSC-3
  CC50: 32.6 µM
HSC-4
  CC50: 37.9 µM
HL-60
  CC50: 19.5 µM
[1]
  CC50 at 48 h: 92 µM
[2]
  CC50 at 48 h: 86.6 µM
[3]
  CC50 at 48 h: > 100 µM

## O=C(O[C@@H]1O[C@@H]2COC(=O)c3cc(O)c(O)c(O)c3-c3c(cc(O)c(O)c3O)C(=O)O[C@H]2[C@H](OC(=O)c2cc(O)c(O)c(O)c2)[C@H]1OC(=O)c1cc(O)c(O)c(O)c1)c1cc(O)c(Oc2c(C(=O)O[C@H]3[C@H](OC(=O)c4cc(O)c(O)c(O)c4)O[C@@H]4COC(=O)c5cc(O)c(O)c(O)c5-c5c(cc(O)c(O)c5O)C(=O)O[C@H]4[C@@H]3OC(=O)c3cc(O)c(O)c(O)c3)cc(O)c(O)c2O)c(O)c1
HSC-2
  CC50: 16.3 µM
HSC-3
  CC50: 29.4 µM
HSC-4
  CC50: 27.7 µM
HL-60
  CC50: 29.7 µM
[1]
  CC50 at 48 h: 95.3 µM
[2]
  CC50 at 48 h: 89 µM
[3]
  CC50 at 48 h: > 100 µM

## O=C(O[C@@H]1O[C@@H]2COC(=O)c3cc(O)c(O)c(O)c3-c3c(cc(O)c(O)c3O)C(=O)O[C@H]2[C@H](OC(=O)c2cc(O)c(O)c(O)c2)[C@H]1O)c1cc(O)c(O)c(O)c1
HSC-2
  CC50: 14.1 µM
HSC-3
  CC50: 28 µM
HSC-4
  CC50: 38 µM
HL-60
  CC50: 39.9 µM
[1]
  CC50 at 48 h: > 100 µM
[2]
  CC50 at 48 h: > 100 µM
[3]
  CC50 at 48 h: > 100 µM

## O=C(O[C@H]1[C@@H]2OC(=O)c3cc(O)c(O)c(O)c3-c3c(cc(O)c(O)c3O)C(=O)OC[C@H]2OC(O)[C@@H]1OC(=O)c1cc(O)c(O)c(O)c1)c1cc(O)c(O)c(O)c1 (some centres undefined)
HSC-2
  CC50: 14.6 µM
HSC-3
  CC50: 19.5 µM
HSC-4
  CC50: 45.7 µM
HL-60
  CC50: 46.7 µM
[1]
  CC50 at 48 h: > 100 µM
[2]
  CC50 at 48 h: 64 µM
[3]
  CC50 at 48 h: > 100 µM
